# Hits are enriched below; roughly 12% of the tested compounds scored in any of these assays.
# ABCG2 block: human ABCG2 inhibition, ABCB1 as counter-screen; Q9UNQ0; IgMXP3 cells, JC-1 efflux, flow cytometry; inhibition, % at 6.6 µM; hit rate 0.1% among 190,000; AID 1325;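 active = inhibition above 80%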;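 also: 0% = DMSO and 100% = nicardipine control wells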
#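 Assay system – ABCG2 IgMXP3 and barcoded ABCB1 CCRF-Adr cell mix · Input – 3 million cells/mL in well · Reagent – JC-1 fluorescent substrate · Compound – single test compound dose, 6.6 µM final · Timing – 10 min exposure at 25 °C with rotation, no wash · Detection – flow cytometry of retained JC-1 fluorescence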
# RAM network inh: inhibitors of the yeast RAM network | inhibition, % at 50 µM | AID 868 | S. cerevisiae dse1pr::URA3 reporter, 5-FOA growth OD615, 2 d; analog-sensitive cbk1-as2 kinase mutant strain | hit rate 1.8% among 190,000;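 active = inhibition above a set limit, 3 SD over mean compound inhibition, cut at about 8.4% in these data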;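 also: 0% = DMSO-only wells with no growth and 100% = 10 µM 1-NA-PP1 full growth; inhibition rescues growth on 5-FOA so higher OD means more RAM inhibition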
# L major viab: reduces viability of Leishmania major promastigotes; AID 1063; resazurin fluorescence viability; inhibition, % at 10 µM; hit rate 9% among 200,000; in the data active = inhibition above about 50%;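 also: promastigotes grown with compound for 44 hours at 28 °C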
# WT yeast gro inh: growth inhibition of WT yeast, mitochondrial fusion screen; hit rate 2.1% among 190,000; inhibition, % at 10 µM; mitochondrial fusion phenotypic screen, WT strain; AID 1362; in the data active = inhibition above about 58%; tested in S. cerevisiae
# ABCB1 block: inhibitors of human ABCB1 transporter, ABCG2 counter-screen. CCRF-Adr cells, JC-1 efflux, flow cytometry. inhibition, % at 6.6 µM. hit rate 0.067% among 190,000; in the data active = inhibition above about 40%;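 also: 0% = vehicle and 100% = reference inhibitor; higher value means more JC-1 retained so stronger ABCB1 efflux block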
# Target sequence (P08183 whole entry, looked up): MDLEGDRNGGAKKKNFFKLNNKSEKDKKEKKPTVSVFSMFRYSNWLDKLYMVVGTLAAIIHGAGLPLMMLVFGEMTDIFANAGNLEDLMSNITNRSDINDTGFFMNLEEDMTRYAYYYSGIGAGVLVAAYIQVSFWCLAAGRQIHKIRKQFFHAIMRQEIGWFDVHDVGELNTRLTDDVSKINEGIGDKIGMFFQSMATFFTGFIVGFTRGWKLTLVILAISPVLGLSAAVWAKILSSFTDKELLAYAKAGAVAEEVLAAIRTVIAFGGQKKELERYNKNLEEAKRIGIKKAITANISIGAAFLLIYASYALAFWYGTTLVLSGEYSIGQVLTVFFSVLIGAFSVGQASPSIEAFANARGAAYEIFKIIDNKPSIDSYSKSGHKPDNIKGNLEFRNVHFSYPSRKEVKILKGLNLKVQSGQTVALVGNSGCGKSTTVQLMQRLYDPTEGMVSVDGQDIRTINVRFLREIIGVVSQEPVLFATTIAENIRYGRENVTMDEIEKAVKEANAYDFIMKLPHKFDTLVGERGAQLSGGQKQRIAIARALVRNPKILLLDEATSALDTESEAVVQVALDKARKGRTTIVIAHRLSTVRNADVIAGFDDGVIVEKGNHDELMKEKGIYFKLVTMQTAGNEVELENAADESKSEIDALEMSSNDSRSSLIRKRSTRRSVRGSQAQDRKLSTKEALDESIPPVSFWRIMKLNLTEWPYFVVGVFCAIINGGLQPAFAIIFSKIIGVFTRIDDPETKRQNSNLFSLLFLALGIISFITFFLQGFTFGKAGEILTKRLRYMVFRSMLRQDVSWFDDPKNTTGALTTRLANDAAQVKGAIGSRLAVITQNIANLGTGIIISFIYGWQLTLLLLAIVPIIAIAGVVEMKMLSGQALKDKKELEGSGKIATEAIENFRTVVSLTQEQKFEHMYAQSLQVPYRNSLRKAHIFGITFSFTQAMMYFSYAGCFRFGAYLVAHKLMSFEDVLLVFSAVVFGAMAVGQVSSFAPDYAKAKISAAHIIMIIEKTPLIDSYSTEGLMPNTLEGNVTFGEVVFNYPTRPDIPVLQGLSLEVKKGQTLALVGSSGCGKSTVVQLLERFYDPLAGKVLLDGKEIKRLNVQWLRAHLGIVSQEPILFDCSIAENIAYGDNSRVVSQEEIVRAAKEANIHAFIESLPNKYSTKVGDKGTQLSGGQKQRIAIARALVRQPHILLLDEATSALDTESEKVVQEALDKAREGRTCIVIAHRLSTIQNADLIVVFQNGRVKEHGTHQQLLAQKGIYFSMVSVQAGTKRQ
# Starred values were filed as active, the others as inactive; . = not tested or not shown; + = active, no number.
SMILES,ABCG2 block,RAM network inh,L major viab,WT yeast gro inh,ABCB1 block
CC(C)NS(=O)(=O)c1ccc(NC(=S)NC(=O)c2ccc(-c3ccccc3)cc2)cc1,1,4,93*,1,1
COc1ccc(C(=O)Nc2ccc(S(=O)(=O)N3CCCCC3)cc2)cc1,0,2,9,0,0
Cc1ccc(-c2nc(C)sc2CC(=O)Nc2cccc(C)c2C)cc1,15,1,-2,-6,3
COc1ccccc1N1CCN(C(c2cc3cc(C)ccc3[nH]c2=O)c2nnnn2C2CCCC2)CC1 (configuration not stated),3,1,54*,2,3
C[C@H](N)c1nnc(SCc2c(Cl)cccc2Cl)o1,0,1,0,9,0
CS(=O)(=O)N1CCC(C(=O)NCc2ccc(Cl)cc2Cl)CC1,0,1,2,2,0
Cc1ccc(NC(=O)C(C)c2ccc([N+](=O)[O-])cc2)cc1Cl (configuration not stated),18,-1,56*,54,1
COc1ccc(-n2nc(C(=O)NCc3ccco3)c3c4ccccc4n(C)c3c2=O)cc1Cl,5,9.8*,-7,-8,2
CCOC(=O)C1CCN(C(=O)Nc2ccc3nc(-c4ccco4)c(-c4ccco4)nc3c2)CC1,-2,4,96*,1,-1
COc1cc(CN2CCC(C(=O)N3CCCC(C)C3)CC2)cc(OC)c1O (configuration not stated),-1,1,-3,-5,0
COc1cc(-n2c(=O)c3ccccc3n(Cc3cc(=O)n4ccccc4n3)c2=O)cc(OC)c1OC,3,1,-2,-4,0
COc1ccc(NC(=O)C(=O)NCCC2=CCCCC2)c(OC)c1,5,4,55*,-25,.
O=C(Cc1cc(=O)[nH]c(=O)[nH]1)NCc1ccccc1,3,1,-9,0,0
COc1cccc(CC2(CO)CCCN(Cc3[nH]c4ccc(C)cc4c3C)C2)c1 (configuration not stated),4,1,50,81*,2
COc1cccc(Oc2cn[nH]c2-c2ccc(O)cc2O)c1,4,2,75*,-4,0
Cc1ccc(NC(=O)CN(C)S(=O)(=O)c2ccc(Br)s2)cc1F,11,4,-3,21,1
CCCc1nn(C)c(C(=O)Nc2ccc3ccccc3c2)c1Cl,-2,11*,5,9,-1
O=C(COc1ncnc2ccccc12)NCC1CCCO1 (configuration not stated),2,1,-4,-6,0
O=C(CSc1nnc(-c2cc3ccccc3cc2O)n1Cc1ccco1)c1ccc(F)cc1,1,8.4*,30,30,1
Cc1ccc(CN2CCSc3ccc(C(=O)NC4CCN(Cc5ccccc5)CC4)cc32)cc1,5,-1,90*,66,10
O=C(C1CC1)N1N=C(c2ccncc2)CC1(O)C(F)(F)F (configuration not stated),1,1,-5,-8,0
CC1CCCN(C(c2cccs2)c2nnnn2Cc2ccccc2)C1 (configuration not stated),3,0,30,6,1
COc1cc(/C=N/NC(=O)Cc2csc(N3CCOCC3)n2)cc(OC)c1O,1,1,-5,12,0
CCOc1ccc(NC(=O)c2ccc(NC(=O)c3cn4c5c(c(N6CCN(C)CC6)c(F)cc5c3=O)OCC4C)cc2)cc1 (configuration not stated),-4,0,93*,-3,-1
CC(=O)Nc1ccc(CN2CCN(c3cccc(C(F)(F)F)c3)CC2)cc1,5,0,91*,17,-1
SMILES,ABCG2 block,RAM network inh,L major viab,WT yeast gro inh,ABCB1 block
CCN(c1ccccc1)S(=O)(=O)c1ccc(OC)c(NC(=O)CNCCc2ccccc2)c1,11,6,52*,13,3
Cc1ccc(S(=O)(=O)c2c(N)n(CC3CCOC3)c3nc4ccccc4nc23)cc1 (configuration not stated),.,4,60*,10,.
OCCNCc1cc(Br)ccc1OCc1ccc(Cl)cc1Cl,3,2,101*,58*,1
Cc1ccc(-c2cc(-c3ccccc3Cl)[nH]n2)c(O)c1,4,0,23,69*,0
Cc1ccc(O)c(C(CC(=O)N2CCCC2)c2ccccc2)c1 (configuration not stated),-1,-1,-3,0,0
O=S(CC1CC1(Cl)Cl)CC1CC1(Cl)Cl (configuration not stated),0,0,-3,5,0
Cc1ccc(N2C(=O)N(CC(=O)NCc3ccccc3Cl)C(=O)C2C)cc1 (configuration not stated),0,0,-7,-3,0
CCN1C(=O)/C(=C/c2ccc(C)s2)SC1=Nc1ccc(OC)cc1,4,9.1*,7,17,1
Cc1oc(-c2ccccc2)[n+]([O-])c1C,5,1,-4,69*,0
COc1cc(C=O)ccc1OCCOCCOc1cc(C)ccc1Cl,3,0,73*,4,1
CC1Cc2ccccc2N1C(=O)Cn1c(=O)cc(O)c2ccccc21 (configuration not stated),7,1,-8,97*,2
Cc1ccc(C)c(NC(=O)C(Sc2nc3ccc(C)cc3[nH]2)c2ccccc2)c1 (configuration not stated),3,2,28,35,1
Cc1[nH]c2ccccc2c1N=Nc1ccccc1F,6,-1,-6,72*,0
CCN(CC)CCNC(=S)Nc1ccc(Cl)cc1,0,0,-6,-10,1
COc1ccccc1-c1c(C)nn2c(N3CCN(Cc4ccccc4)CC3)cc(C)nc12,3,1,33,85*,2
O=C(Nc1nnc(SCC(=O)N2CCCc3ccccc32)s1)c1cccc2ccccc12,-5,6,96*,17,0
CC1Cc2ccccc2N1CC(=O)NC(=O)NCc1ccccc1 (configuration not stated),3,0,63*,-5,1
CCSC1=NSC2=NC(=O)/C(=C\c3coc4ccccc4c3=O)C(=N)N12,+,4,-7,-13,29
S=C(NCC1CCCO1)N1CCN(Cc2ccccc2)CC1 (configuration not stated),0,2,-8,3,0
CN(CC(=O)Nc1ccc(C#N)cc1)Cc1ccc(Cl)cc1,10,2,-3,29,1
CCOc1cc(/C=C2/NC(=O)NC2=O)cc(Br)c1OCc1ccc(C(=O)O)cc1,2,0,4,-3,1
COc1c(/C=N/Nc2ccc([N+](=O)[O-])cc2[N+](=O)[O-])c(C)nn1-c1ccccc1,1,3,1,33,0
O=C(Oc1cccc(C(=S)N2CCOCC2)c1)c1cc([N+](=O)[O-])cc([N+](=O)[O-])c1,4,0,-7,1,1
COc1cc(CN2CCNC(=O)C2CC(=O)NCc2csc(C(C)C)n2)cc(OC)c1 (configuration not stated),0,2,-3,-5,0
CNC(=S)NNC(=O)c1cccc(N(C)C)c1,6,1,-2,-1,0
CCOc1ccccc1NC(=S)N1CCC(NC(=O)C(C)(C)C)CC1,0,1,-4,15,0
CCOC(CCn1c(SCc2cccc([N+](=O)[O-])c2)nc2ccccc2c1=O)OCC,18,11*,-1,5,6
O=c1[nH]c(N/N=C/c2ccccc2)nc2ccccc12,25,1,58*,-6,1
O=c1oc2ccccc2c2c1nnn2CCO,1,1,-2,-4,0

# High-throughput results from PubChem BioAssay.
